{"source": "ChEMBL document CHEMBL1128588", "about": "“Synthesis and cytotoxicity of water-soluble ambrosin prodrug candidates” (1995)", "format_in_all_cases": "functional", "settings_in_all_cases": "Homo sapiens", "key": {"[1]": {"tested_on": "LOX IMVI", "experiment": "The compound was evaluated for cytotoxicity against melanoma cell line LOX-IMVI", "method_in_brief": "(§1)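 Tested within a panel of about 51 human cancer cell lines covering leukemia, non-small-cell lung and other tumour types. The value reported is GI50, the concentration giving 50% growth inhibition.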"}, "[2]": {"tested_on": "PC-3", "experiment": "The compound was evaluated for cytotoxicity against prostate cancer cell line PC-3", "method_in_brief": "as §1"}, "[3]": {"tested_on": "SF-539", "experiment": "The compound was evaluated for cytotoxicity against CNS cancer cell line CNS SF-539", "method_in_brief": "as §1"}, "[4]": {"tested_on": "OVCAR-5", "experiment": "The compound was evaluated for cytotoxicity against ovarian cancer cell line OVCAR-5", "method_in_brief": "as §1"}, "[5]": {"tested_on": "NCI-H522", "experiment": "The compound was evaluated for cytotoxicity against lung cancer cell line NCI-H522", "method_in_brief": "as §1"}, "[6]": {"tested_on": "HCT-116", "experiment": "The compound was evaluated for cytotoxicity against colon cancer cell line HCT116", "method_in_brief": "as §1"}, "[7]": {"tested_on": "SN12C", "experiment": "The compound was evaluated for cytotoxicity against renal cancer cell line SN12C", "method_in_brief": "as §1"}, "[8]": {"tested_on": "MCF7", "experiment": "The compound was evaluated for cytotoxicity against breast cancer cell line MCF-7", "method_in_brief": "as §1"}}, "data": [{"compound": "C[C@H]1CC[C@H]2C(CN3CCCCC3)C(=O)O[C@H]2[C@]2(C)C(=O)CC(N3CCCCC3)[C@@H]12", "note": "(some centres undefined)", "values": [{"measurement": "GI50", "setting": "[1]", "result": 3.6, "unit": "µM"}, {"measurement": "GI50", "setting": "[2]", "result": 8.5, "unit": "µM"}, {"measurement": "GI50", "setting": "[3]", "result": 5.4, "unit": "µM"}, {"measurement": "GI50", "setting": "[4]", "result": 22, "unit": "µM"}, {"measurement": "GI50", "setting": "[5]", "result": 1.1, "unit": "µM"}, {"measurement": "GI50", "setting": "[6]", "result": 1.8, "unit": "µM"}, {"measurement": "GI50", "setting": "[7]", "result": 8.1, "unit": "µM"}, {"measurement": "GI50", "setting": "[8]", "result": 4.7, "unit": "µM"}]}, {"compound": "C=C1C(=O)O[C@@H]2[C@H]1CC[C@H](C)[C@@H]1C=CC(=O)[C@@]21C", "note": "[AMBROSIN]", "values": [{"measurement": "GI50", "setting": "[1]", "result": 2.2, "unit": "µM"}, {"measurement": "GI50", "setting": "[2]", "result": 4.5, "unit": "µM"}, {"measurement": "GI50", "setting": "[3]", "result": 2.9, "unit": "µM"}, {"measurement": "GI50", "setting": "[4]", "result": 4.9, "unit": "µM"}, {"measurement": "GI50", "setting": "[5]", "result": 1, "unit": "µM"}, {"measurement": "GI50", "setting": "[6]", "result": 1.8, "unit": "µM"}, {"measurement": "GI50", "setting": "[7]", "result": 3.4, "unit": "µM"}, {"measurement": "GI50", "setting": "[8]", "result": 3.9, "unit": "µM"}]}, {"compound": "C[C@H]1CC[C@H]2C(CN3CCCC3)C(=O)O[C@H]2[C@]2(C)C(=O)CC(N3CCCC3)[C@@H]12", "note": "(some centres undefined)", "values": [{"measurement": "GI50", "setting": "[1]", "result": 3.3, "unit": "µM"}, {"measurement": "GI50", "setting": "[2]", "result": 20, "unit": "µM"}, {"measurement": "GI50", "setting": "[3]", "result": 9.1, "unit": "µM"}, {"measurement": "GI50", "setting": "[4]", "result": 6.3, "unit": "µM"}, {"measurement": "GI50", "setting": "[5]", "result": 1.8, "unit": "µM"}, {"measurement": "GI50", "setting": "[6]", "result": 3.8, "unit": "µM"}, {"measurement": "GI50", "setting": "[7]", "result": 11, "unit": "µM"}, {"measurement": "GI50", "setting": "[8]", "result": 4.2, "unit": "µM"}]}]}
